Screening results (PubChem BioAssay)
MrgX1 allo act: human MrgX1 positive allosteric modulation, primary screen; MrgX1-HEK293, Fluo-4 calcium flux, FDSS; active compounds read high; B-score at 10 µM; 310,000 compounds, 0.63% hits; AID 588675;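 active means plate-corrected calcium response at least 3 library SD above typical, normal starting fluorescence, not activating the receptor alone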;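 further: compound read alongside a low EC10 to EC30 dose of BAM8-22 agonist; peak minus trough fluorescence over baseline measured at the second addition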
Target sequence (Q96LB2 whole entry, looked up): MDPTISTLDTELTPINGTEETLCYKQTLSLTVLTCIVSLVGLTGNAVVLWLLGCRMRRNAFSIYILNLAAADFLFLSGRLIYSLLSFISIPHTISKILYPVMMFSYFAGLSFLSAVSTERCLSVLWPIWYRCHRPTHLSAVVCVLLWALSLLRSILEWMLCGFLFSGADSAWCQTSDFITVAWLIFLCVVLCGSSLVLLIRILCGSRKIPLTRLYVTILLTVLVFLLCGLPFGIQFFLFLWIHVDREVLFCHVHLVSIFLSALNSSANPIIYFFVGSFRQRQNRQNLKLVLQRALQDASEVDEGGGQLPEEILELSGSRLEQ
RGS4 block: inhibitors of human RGS4; HEK293 M3R/RGS4 inducible, Fluo-4 calcium flux; active compounds read high; triggered by carbachol at its EC20; B-score at 10 µM; 310,000 compounds, 0.45% hits;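 active means B-score, a plate-corrected calcium signal, over three deviations above library mean, with baseline fluorescence within five deviations of library mean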;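 further: RGS4 expression induced by doxycycline in cells with stable M3 receptor; B-score is computed from the integrated fluorescence ratio over baseline after carbachol; higher B-score means a larger calcium signal and so more RGS4 inhibition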
Target sequence (P49798 whole entry, looked up): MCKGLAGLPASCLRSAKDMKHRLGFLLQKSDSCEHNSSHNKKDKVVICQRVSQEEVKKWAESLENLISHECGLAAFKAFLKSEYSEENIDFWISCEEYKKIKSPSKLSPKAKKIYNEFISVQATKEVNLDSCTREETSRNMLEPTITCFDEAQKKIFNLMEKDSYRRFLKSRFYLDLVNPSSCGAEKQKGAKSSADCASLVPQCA
MrgX1 antagonist: human MrgX1 receptor antagonism, primary screen; Q96LB2; MRGX1-HEK293 calcium flux, Fluo-4, BAM8-22 antagonism; active compounds read low; B-score at 10 µM; 310,000 compounds, 1.3% hits; AID 588676;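 active means calcium-response B-score plate-corrected more than 3 library SD below zero, starting fluorescence within 5 deviations, no agonist response on first addition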;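 further: peak minus trough fluorescence over baseline after final BAM8-22 challenge near maximal dose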
RGS4 pot: potentiators or activators of RGS4 | 310,000 compounds, 0.92% hits | AID 463111 | HEK293 M3R/inducible RGS4, carbachol calcium flux Fluo4; active compounds read low | B-score at 10 µM;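 active means B-score of the integrated calcium signal more than 4 SD below the library mean, with starting fluorescence not abnormally high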;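 further: negative B-score means reduced calcium response which marks RGS4 activation or potentiation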
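Detection: kinetic calcium fluorescence imaging with Fluo4-AM dye, 2 µM / Material: HEK293 cells with stable M3R and inducible RGS4 / Schedule: recording 10 s baseline at 1 Hz, 100 s post-agonist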
MrgX1 agonist: agonists of human MrgX1 receptor | MrgX1-HEK293 cells, Fluo-4 calcium fluorescence, agonist mode; active compounds read high | B-score at 10 µM | 310,000 compounds, 0.44% hits | AID 588627;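 active means calcium response B-score plate-corrected fluorescence ratio at least 3 library SD, with starting fluorescence B-score inside 5 SD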
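Test system: Stable human MrgX1 HEK293 cell line | Schedule: Overnight plating before 1 h dye loading | Read-out basis: Baseline-normalised fluorescence change ratio, B-scored | Detection: Kinetic calcium dye fluorescence, Fluo-4 NW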
MrgX1 ag confirm: confirmation of human MrgX1 receptor agonists; shares compounds with MrgX1 agonist; activation, % at 10 µM; 600 compounds, 78% hits; MrgX1-HEK293, Fluo-4 calcium fluorescence, FDSS;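 active means calcium signal rise, corrected for plate position, at least 3 library SD high, with starting brightness within 5 such deviations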
HEK293 Ca flux: MrgX1 antagonist counter-screen hit in parental HEK293 cells; shares compounds with MrgX1 antagonist; Fluo-4 calcium fluorescence, FDSS; fluorescence ratio F(max-min)/F0 at 10 µM; 4,000 compounds, 2% hits;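 active means duplicate-averaged calcium fluorescence ratio at least three times the standard deviation of buffer wells, a nonspecific response in parental cells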
HEK293 Ca counter: MrgX1 allosteric activator counter-screen hit in parental HEK293 cells; 4,000 compounds, 0.4% hits; parental HEK293 calcium flux, Fluo-4 fluorescence ratio; active compounds read high; fluorescence ratio F(max-min)/F0 at 10 µM; shares compounds with MrgX1 antagonist;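 active means calcium fluorescence ratio, averaged over duplicates, at least 3 SD of the buffer-well ratio, meaning a nonspecific response in receptor-free cells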;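 further: untransfected parental HEK293 lacking MrgX1 used as counterscreen for MrgX1 allosteric activators; fluorescence change taken during the second addition on a kinetic imager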
HEK293 Ca cntr2: counter-screen for MrgX1 activators: effect in parental HEK293 cells; Fluo-4 calcium fluorescence (FDSS); active compounds read high; fluorescence ratio F(max-min)/F0 at 10 µM; 4,000 compounds, 8.7% hits; shares compounds with MrgX1 antagonist;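 active means calcium fluorescence ratio at least three times the spread of buffer wells, meaning a non-specific response in parental cells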
Starred values were filed as active, the others as inactive; i = inactive; / = no result given. The list is not random: actives were taken first. Their share in the collection is about 3.5%.

SMILES	MrgX1 allo act	RGS4 block	MrgX1 antagonist	RGS4 pot	MrgX1 agonist	MrgX1 ag confirm	HEK293 Ca flux	HEK293 Ca counter	HEK293 Ca cntr2
COc1ccc(N2C(=O)CSC2c2ccc3c(c2)OCO3)c(OC)c1 (centres undefined)	i	i	i	i	i	/	/	/	/
CCCCCCCCn1c2c(c(=N)c3ccccc31)CCC2	/	i	/	i	/	/	/	/	/
COc1cc(OC)cc(C(=O)NC(=S)NNC(=O)Cc2cccs2)c1	i	i	i	i	72.1*	534.8%*	i	i	102*
CCOCCn1c(SC(C)C(C)=O)nc2c1c(=O)[nH]c(=O)n2C (centres undefined)	i	i	i	i	53.3*	i	i	i	i
Cc1cc2c(c(=O)o1)C(CCC1CCCCC1)C(C#N)=C(N)O2 (centres undefined)	i	i	i	i	28.4*	i	i	i	i
O=C(NC12CC3CC(CC(C3)C1)C2)c1ccc([N+](=O)[O-])o1	i	i	i	i	i	/	/	/	/
COc1ccc(S(=O)(=O)N2CCOC23CCN(S(=O)(=O)c2ccc(C)cc2)CC3)cc1	i	i	i	i	i	/	/	/	/
CCN(CCO)c1nc(NCc2ccccc2)c2cnn(C)c2n1	i	i	i	i	i	/	/	/	/
COc1cc(C2=NOC(C(=O)Nc3c(C)n(C)n(-c4ccccc4)c3=O)C2)cc(OC)c1OC (centres undefined)	i	i	i	i	i	/	/	/	/
CC(=O)Nc1ccc(S(=O)(=O)/N=C2\SCCN2S(=O)(=O)c2ccc(NC(C)=O)cc2)cc1	i	i	i	i	41.1*	270.3%*	i	i	i
CC1(C)CC(=O)C(N=Nc2ccc(-c3ccccc3)cc2)=C(O)C1	i	i	i	i	i	/	/	/	/
COc1ccc(-n2c(O)c(/C=C3\C=Nc4ccccc43)c(=O)[nH]c2=O)cc1	/	i	/	i	/	/	/	/	/
CCCOc1ccc(C(=O)NNC(=S)NC(=O)c2ccccc2)cc1	i	i	i	-8.38*	91.3*	662.7%*	i	i	128*
O=S(=O)(Nc1cccc(-c2ccc3nncn3n2)c1)c1cc(F)ccc1F	i	i	i	i	45.1*	203.6%*	i	i	i
Cc1cc(N2CCCCC2)nc(N)n1	i	i	i	i	101*	519.8%*	i	i	123*
COc1ccc(-c2csc(NC(=O)CN3C(=O)C4CCCCC4C3=O)n2)cc1OC (centres undefined)	i	i	i	i	29.7*	i	i	i	i
COc1cc(/C=C(\C#N)C(=O)c2c[nH]c3ccccc23)cc(OC)c1O	i	i	i	i	70.4*	461.4%*	i	i	105*
CCCOc1ccc(C(=O)NNC(=S)NC(=O)c2cccs2)cc1	i	i	i	-8.62*	110*	495.6%*	i	i	104*
Cc1onc(-c2ccccc2)c1C(=O)NCc1ccc2c(c1)OCO2	i	i	i	i	i	/	/	/	/
COc1cccc(CNC(=O)CCC2CCCN(c3cc(C)nc(N)n3)C2)c1 (centres undefined)	i	i	i	i	29.7*	i	i	i	i
COc1ccc(/C(O)=C/c2nc3ccc(C(=O)NCCc4cccc(C)c4)cc3[nH]c2=O)cc1OC	i	i	i	i	28.2*	i	i	i	i
CC(C)NC[C@H](O)c1ccc(O)c(O)c1	i	/	i	/	32*	123.6%*	i	i	i
CCN(CC)c1ccc(/C=N/N2CCOCC2)c(O)c1	i	i	i	i	i	/	/	/	/
Cc1nnc(NC(=O)c2sc3nc(-c4cccs4)cc(C(F)(F)F)c3c2N)s1	i	i	i	i	31.3*	298.6%*	0.299*	i	62.7*
Cn1cc(Br)c(-c2cccc(N3C(=O)CCCC3=O)c2)n1	i	i	i	i	i	/	/	/	/
SMILES	MrgX1 allo act	RGS4 block	MrgX1 antagonist	RGS4 pot	MrgX1 agonist	MrgX1 ag confirm	HEK293 Ca flux	HEK293 Ca counter	HEK293 Ca cntr2
COc1ccc(-c2nnc(SC)nc2-c2ccc(OC)c([N+](=O)[O-])c2)cc1[N+](=O)[O-]	i	i	i	i	i	/	/	/	/
CCOC(=O)CSCc1csc(CC(=O)Nc2ccccc2C)n1	i	i	i	i	i	/	/	/	/
CC(C)c1ccc(N(C(=O)c2csnn2)C(C(=O)NC2CCCC2)c2cccnc2)cc1 (centres undefined)	i	i	i	i	32.7*	i	i	i	i
Cc1cc(-c2csc(N)n2)c(C)n1C	i	i	i	i	30.9*	149.9%*	i	i	i
Nc1ncccc1OCc1ccc(Cl)c(Cl)c1	i	i	i	i	40.6*	172.1%*	i	i	i
Cc1ccc(C2C(C#N)=C(N)Oc3n[nH]c(-c4cccnc4)c32)o1 (centres undefined)	i	i	i	i	35.7*	167.3%*	i	i	i
N#C/C(=C\c1ccccc1[N+](=O)[O-])c1nc(C2CC2)cs1	i	i	i	i	i	/	/	/	/
COc1ccccc1N1CCN(C(=O)c2oc3cc(C)c(C)cc3c2C)CC1	/	i	/	i	/	/	/	/	/
CCC(C)n1c(=N)c(C#N)cc2c(=O)n3ccccc3nc21 (centres undefined)	i	i	i	i	26.5*	i	i	i	i
CC(=Nc1cccc(O)c1)c1sc2ccccc2c1O	i	i	i	i	27.8*	143.9%*	i	i	i
O=C(CC1CCCCC1)c1c(O)c2ccccc2oc1=O	i	i	i	i	87.4*	427.6%*	i	i	91.6*
COc1ccc(C(=O)NC(=S)NNC(=O)[C@H]2C[C@@H]2c2ccccc2)cc1OC	i	i	i	i	66.9*	377.5%*	i	i	72.2*
Cc1ccc(C(=O)NNC(=S)NC(=O)COc2ccccc2)cc1	i	i	i	i	109*	617.5%*	i	i	116*
Cc1ccc(C(CCN(Cc2ccccc2)C(=O)c2ccco2)c2ccco2)cc1 (centres undefined)	i	i	i	i	i	/	/	/	/
CC(C)Nc1nc2nonc2nc1Nc1ccccc1	i	i	i	i	28.7*	175.1%*	i	i	i
Cc1nc2sc(C(=O)Nc3ccccc3)c(N)c2c(C)c1[N+](=O)[O-]	i	i	i	i	i	/	/	/	/
O=C(O)Cc1sc(Nc2ccc(F)cc2)nc1-c1cccs1	i	i	i	i	32.2*	i	i	i	i
